Source: ChEMBL document CHEMBL1770119, “Synthesis and SAR of 4-(pyrazol-3-yl)-pyridines as novel c-jun N-terminal kinase inhibitors” (Bioorg Med Chem Lett, 2011)

Tests used:
Assay type in all cases: ADME, organism-based
[1] = AUC in Sprague-Dawley rat at 2 mg/kg, po; parameters: dose 2 mg/kg, route oral; conditions: plasma
How it was run: (§1)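 Sprague-Dawley rats (n = 3) given 1 mg/kg IV and 2 mg/kg oral gavage. Blood taken into EDTA tubes at 5, 15, 30 min and 1, 2, 4, 6, 8 h; plasma obtained by centrifugation. Plasma proteins precipitated with acetonitrile; drug measured by LC-MS/MS. Parameters derived by noncompartmental analysis.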

[2] = Drug level in plasma of C57Bl6 mouse at 10 mg/kg, ip after 2 hrs; parameters: dose 10 mg/kg, route intraperitoneal; conditions: read-out: Drug uptake
How it was run: (§2)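 C57Bl6 mice (n = 3) dosed 10 mg/kg intraperitoneally; blood and brain collected 2 h later. Plasma and brain mixed with acetonitrile (1:5 v:v or w:v); brain broken up by probe sonication. Drug measured by LC-MS/MS against standards in plasma or in blank brain matrix.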

Rattus norvegicus = experiment: Oral bioavailability in Sprague-Dawley rat at 2 mg/kg; conditions: in vivo; how it was run: as §1
[3] = Drug level in brain of C57Bl6 mouse at 10 mg/kg, ip after 2 hrs; parameters: dose 10 mg/kg, route intraperitoneal; conditions: read-out: Drug uptake; how it was run: as §2

Row | SMILES | AUC [1] | concentration at 2 h [2] | F (Rattus norvegicus) | concentration at 2 h [3]
1 | Cc1nc(C)n(-c2ccc(Nc3cc(-c4ccn(C)n4)c(Cl)cn3)cc2)n1 | 7.1 µM·h | 10.4 µM | 73% | 5.3 µM
2 | Cn1ccc(-c2cc(Nc3ccc(-n4cnc(N5CCOCC5)n4)cc3)ncc2Cl)n1 | 45 µM·h | 6.6 µM | 75% | 3.5 µM
3 | Cc1ccc(-c2ncn(-c3ccc(Nc4cc(-c5ccn(C)n5)c(F)cn4)cc3)n2)cn1 | 10 µM·h | 9 µM | 69% | 10.3 µM
4 | Cn1ccc(-c2cc(Nc3ccc(-n4cnc(-c5ccccn5)n4)cc3)ncc2F)n1 | 14.9 µM·h | 3.3 µM | 73% | 0.74 µM
5 | Cc1nc(C)n(-c2ccc(Nc3cc(-c4nn(C)cc4-c4ccc(F)cc4)ccn3)cc2)n1 | 6 µM·h | 9 µM | 51% | 1.4 µM
